Assay results from ChEMBL document CHEMBL1629442, “Structure based optimization of chromen-based TNF-α converting enzyme (TACE) inhibitors on S1' pocket and their quantitative structure-activity relationship (QSAR) study” (Bioorg Med Chem, 2010).
Blank lines part the entries; values can stand above or below the molecule they belong to.

Experiments:
[1] = target: T1, Disintegrin and metalloproteinase domain-containing protein 17 (Homo sapiens, UniProt P78536); experiment: Inhibition of human TACE by fluorescent spectroscopy
[2] = target: T1, Disintegrin and metalloproteinase domain-containing protein 17; experiment: Inhibition of human TNF-alpha by fluorescent spectroscopy; format: functional
Mus musculus [3] = species: Mus musculus; experiment: Inhibition of NO production in mouse Raw 264.7 cells assessed as No2- accumulation in the medium after 24 hrs; format: functional, cell-based
Method in brief: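 RAW264.7 cells cultured with inhibitors for 24 h. Supernatant mixed 1:1 with Griess reagent (1% sulfanilamide, 0.1% naphthylethylenediamine dihydrochloride, 2% phosphoric acid), 10 min at room temperature. Absorbance read at 540 nm against a NaNO2 standard curve.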

[4] = Half life in Sprague-Dawley rat at 5 mg/kg, iv; format: ADME, organism-based; set-up: dose 5 mg/kg, route intravenous; settings: in vivo
Method in brief: (§1)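 Male SD rats (10 weeks old, 285–305 g), cannulated in the right jugular vein, dosed iv or po with compound in saline, N = 3 per route. Blood drawn through the cannula at set times over 24 h and spun for plasma. Acetonitrile protein precipitation with carbamazepine internal standard, LC/MS/MS in positive MRM mode, non-compartmental analysis.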

[5] = Half life in Sprague-Dawley rat at 30 mg/kg, po; format: ADME, organism-based; set-up: dose 30 mg/kg, route oral; settings: in vivo; method in brief: as §1
[6] = Mean residence time (infinity) in Sprague-Dawley rat at 5 mg/kg, iv; format: ADME, organism-based; set-up: dose 5 mg/kg, route intravenous; settings: in vivo; method in brief: as §1
[7] = Mean residence time (infinity) in Sprague-Dawley rat at 30 mg/kg, po; format: ADME, organism-based; set-up: dose 30 mg/kg, route oral; settings: in vivo; method in brief: as §1
[8] = Oral bioavailability in Sprague-Dawley rat at 30 mg/kg, po; format: ADME, organism-based; settings: in vivo; method in brief: as §1
Rattus norvegicus [9] = experiment: Antiinflammatory activity in Sprague-Dawley rat assessed as inhibition of carrageenan-induced paw edema at 30 mg/kg, ip administered 30 mins before carrageenan challenge measured at 6 hrs; format: functional; set-up: scale not given: the % may be the effect or the level left; settings: route intraperitoneal
Method in brief: (§2)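 SD rats (150 g, 5 weeks, SPF), five per group: vehicle, indomethacin 10 mg/kg (DMSO/Tween 80/H2O 1:4:95) as positive control, or compound at 30 or 100 mg/kg (ethanol/PEG 400-based vehicle), given ip. Ankle thickness measured by caliper; swelling expressed as % increase over pre-treatment thickness. Inhibition taken relative to vehicle at 6 h and later time point.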

Rattus norvegicus [10] = experiment: Antiinflammatory activity in Sprague-Dawley rat assessed as inhibition of carrageenan-induced paw edema at 100 mg/kg, ip administered 30 mins before carrageenan challenge measured at 6 hrs; format: functional; set-up: scale not given: the % may be the effect or the level left; settings: route intraperitoneal; method in brief: as §2
Rattus norvegicus [11] = experiment: Antiinflammatory activity in Sprague-Dawley rat assessed as inhibition of carrageenan-induced paw edema at 30 mg/kg, ip administered 30 mins before carrageenan challenge measured at 12 hrs; format: functional; set-up: scale not given: the % may be the effect or the level left; settings: route intraperitoneal; method in brief: as §2
Rattus norvegicus [12] = experiment: Antiinflammatory activity in Sprague-Dawley rat assessed as inhibition of carrageenan-induced paw edema at 100 mg/kg, ip administered 30 mins before carrageenan challenge measured at 12 hrs; format: functional; set-up: scale not given: the % may be the effect or the level left; settings: route intraperitoneal; method in brief: as §2
Interstitial collagenase = target: T2, Interstitial collagenase (Homo sapiens, UniProt P03956); experiment: Inhibition of human MMP1 in cell-free system by fluorescent spectroscopy
T2 sequence (P03956 whole entry): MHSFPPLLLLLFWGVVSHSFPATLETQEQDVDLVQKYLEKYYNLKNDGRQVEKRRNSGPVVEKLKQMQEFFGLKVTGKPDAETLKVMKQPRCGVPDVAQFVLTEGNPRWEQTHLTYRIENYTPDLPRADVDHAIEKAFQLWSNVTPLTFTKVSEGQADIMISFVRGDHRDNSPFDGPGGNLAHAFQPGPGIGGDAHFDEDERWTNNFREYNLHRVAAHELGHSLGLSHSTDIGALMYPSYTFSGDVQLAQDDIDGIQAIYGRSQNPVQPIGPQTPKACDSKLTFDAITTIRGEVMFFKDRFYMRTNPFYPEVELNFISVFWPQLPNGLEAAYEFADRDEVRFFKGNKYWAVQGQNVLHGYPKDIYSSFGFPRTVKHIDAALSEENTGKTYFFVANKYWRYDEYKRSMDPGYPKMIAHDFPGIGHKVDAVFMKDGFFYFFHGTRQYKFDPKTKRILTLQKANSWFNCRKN

Stromelysin-1 = Stromelysin-1 (Homo sapiens, UniProt P08254); experiment: Inhibition of human MMP3 in cell-free system by fluorescent spectroscopy
Method in brief: (§3)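 Recombinant human MMP-3 or MMP-9 catalytic domain with fluorogenic quenched peptide Mca-Pro-Leu-Gly-Leu-Dpa-Ala-Arg-NH2. Cleavage followed as fluorescence increase (excitation 324, emission 420). Rate of emission change taken as enzyme activity; IC50 values are means of three experiments.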

[13] = target: Matrix metalloproteinase-9 (Homo sapiens, UniProt P14780); experiment: Inhibition of human MMP9 in cell-free system by fluorescent spectroscopy; method in brief: as §3
Mus musculus [14] = experiment: Inhibition of LPS-alpha induced TNF-alpha production in BALB/c mouse assessed as decreased plasma TNF level at 30 mg/kg, po administered post LPS challenge measured after 60 mins by ELISA; format: functional; settings: 1 h
Method in brief: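 BALB/c mice (7–9 weeks), four per group, fasted 24 h. LPS given ip; compound given orally at 30 mg/kg ([…]). Serum collected from the heart and TNF-α measured by ELISA; percent inhibition reported.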

[15] = Half life in human liver microsomes at 40 uM by LC/MS/MS; format: ADME, Microsome
Method in brief: (§4)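 Compound at 40 µM with human liver microsomes (1 mg/mL), preincubated 5 min at 37 °C, then started with NADPH (1 mM final). Aliquots taken at 0, 15, 45 and 80 min and quenched with ice-cold acetonitrile containing carbamazepine internal standard. Centrifuged, then LC/MS/MS for parent; half-life and microsomal clearance derived.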

[16] = Metabolic stability in human liver microsomes at 40 uM by LC/MS/MS; format: ADME, Microsome; method in brief: as §4
[17] = Tmax in Sprague-Dawley rat at 30 mg/kg, po; format: ADME, organism-based; set-up: dose 30 mg/kg, route oral; settings: in vivo; method in brief: as §1
[18] = Cmax in Sprague-Dawley rat at 30 mg/kg, po; format: ADME, organism-based; set-up: dose 30 mg/kg, route oral; settings: in vivo; method in brief: as §1
[19] = AUC (0 to infinity) in Sprague-Dawley rat at 5 mg/kg, iv; format: ADME, organism-based; set-up: time infinity, dose 5 mg/kg, route intravenous; settings: plasma; method in brief: as §1
[20] = AUC (0 to infinity) in Sprague-Dawley rat at 30 mg/kg, po; format: ADME, organism-based; set-up: time infinity, dose 30 mg/kg, route oral; settings: plasma; method in brief: as §1
[21] = Clearance in Sprague-Dawley rat at 5 mg/kg, iv; format: ADME, organism-based; set-up: dose 5 mg/kg, route intravenous; settings: in vivo; method in brief: as §1
[22] = Volume of distribution at steady state in Sprague-Dawley rat at 5 mg/kg, iv; format: ADME, organism-based; set-up: dose 5 mg/kg, route intravenous; settings: in vivo, read-out: Vdss; method in brief: as §1

T1 sequence (P78536 whole entry, the tested form may be a part): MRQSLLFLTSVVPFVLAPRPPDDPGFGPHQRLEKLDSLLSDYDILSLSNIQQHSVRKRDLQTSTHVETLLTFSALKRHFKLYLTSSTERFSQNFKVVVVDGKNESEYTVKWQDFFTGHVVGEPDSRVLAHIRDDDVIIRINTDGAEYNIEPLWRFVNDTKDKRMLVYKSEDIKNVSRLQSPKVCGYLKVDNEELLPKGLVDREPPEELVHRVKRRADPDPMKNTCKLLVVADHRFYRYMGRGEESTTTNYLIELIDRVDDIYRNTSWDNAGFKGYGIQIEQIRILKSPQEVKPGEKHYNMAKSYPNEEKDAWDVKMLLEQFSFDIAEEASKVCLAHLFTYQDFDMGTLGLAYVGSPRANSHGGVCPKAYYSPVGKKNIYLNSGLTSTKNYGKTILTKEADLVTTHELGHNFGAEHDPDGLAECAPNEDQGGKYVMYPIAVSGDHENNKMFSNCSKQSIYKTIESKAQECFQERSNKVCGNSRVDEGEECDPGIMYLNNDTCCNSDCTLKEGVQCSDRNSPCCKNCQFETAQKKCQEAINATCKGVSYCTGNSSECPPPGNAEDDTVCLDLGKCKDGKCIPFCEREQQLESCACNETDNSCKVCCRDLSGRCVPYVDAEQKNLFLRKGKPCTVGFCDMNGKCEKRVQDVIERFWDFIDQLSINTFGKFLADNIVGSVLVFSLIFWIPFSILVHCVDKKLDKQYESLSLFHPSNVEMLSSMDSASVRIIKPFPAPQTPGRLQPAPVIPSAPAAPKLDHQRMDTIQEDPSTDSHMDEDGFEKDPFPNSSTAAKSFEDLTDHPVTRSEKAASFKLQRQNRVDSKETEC
Chain of Stromelysin-1 (P08254 whole entry, the tested form may be a part): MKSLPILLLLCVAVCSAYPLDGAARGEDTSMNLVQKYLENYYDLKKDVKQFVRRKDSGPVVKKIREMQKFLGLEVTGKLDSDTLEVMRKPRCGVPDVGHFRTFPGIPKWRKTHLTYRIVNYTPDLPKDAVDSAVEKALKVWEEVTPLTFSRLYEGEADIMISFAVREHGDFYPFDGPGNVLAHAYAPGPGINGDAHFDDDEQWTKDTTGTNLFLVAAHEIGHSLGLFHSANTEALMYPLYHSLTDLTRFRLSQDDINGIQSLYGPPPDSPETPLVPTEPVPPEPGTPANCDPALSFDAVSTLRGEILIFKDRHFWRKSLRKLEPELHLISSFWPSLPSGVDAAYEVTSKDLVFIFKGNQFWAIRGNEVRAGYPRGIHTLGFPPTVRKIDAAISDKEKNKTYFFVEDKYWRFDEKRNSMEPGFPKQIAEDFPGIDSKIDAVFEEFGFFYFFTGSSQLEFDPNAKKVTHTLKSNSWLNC
Chain of Matrix metalloproteinase-9 (P14780 whole entry): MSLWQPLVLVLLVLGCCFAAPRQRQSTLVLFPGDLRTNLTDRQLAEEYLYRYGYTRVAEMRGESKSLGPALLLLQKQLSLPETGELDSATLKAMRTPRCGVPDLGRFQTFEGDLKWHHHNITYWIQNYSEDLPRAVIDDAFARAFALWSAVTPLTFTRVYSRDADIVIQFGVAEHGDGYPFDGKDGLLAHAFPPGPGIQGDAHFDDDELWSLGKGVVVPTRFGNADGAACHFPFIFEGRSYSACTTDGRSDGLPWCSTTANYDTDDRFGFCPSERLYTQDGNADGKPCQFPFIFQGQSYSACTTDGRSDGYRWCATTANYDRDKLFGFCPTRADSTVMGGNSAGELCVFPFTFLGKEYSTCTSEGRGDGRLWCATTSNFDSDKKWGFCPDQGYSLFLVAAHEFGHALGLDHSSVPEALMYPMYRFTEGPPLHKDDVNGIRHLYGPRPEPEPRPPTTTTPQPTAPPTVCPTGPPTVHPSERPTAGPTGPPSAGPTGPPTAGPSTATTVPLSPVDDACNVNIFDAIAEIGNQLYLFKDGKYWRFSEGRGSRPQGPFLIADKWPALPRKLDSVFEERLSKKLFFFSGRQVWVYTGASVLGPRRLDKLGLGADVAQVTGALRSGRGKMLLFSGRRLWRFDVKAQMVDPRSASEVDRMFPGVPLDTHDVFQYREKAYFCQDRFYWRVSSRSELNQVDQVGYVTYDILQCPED

IC50 [1]: 0.00066 µM
IC50 [2]: 0.11 µM
IC50 (Mus musculus [3]): Not Active
SMILES: Cc1ccc2oc(=O)c(CC(CCc3ccc(OCCN(C)C)cc3)C(=O)NO)cc2c1 (stereo not given)

IC50 [1]: 0.00053 µM
IC50 [2]: 0.14 µM
IC50 (Mus musculus [3]): Not Active
SMILES: CCN(CC)CCOc1ccc(CCC(Cc2cc3cc(C)ccc3oc2=O)C(=O)NO)cc1 (stereo not given)

IC50 [1]: 0.00046 µM
IC50 [2]: 0.07 µM
IC50 (Mus musculus [3]): Not Active
SMILES: CCN(CC)CCOc1ccc(CCC(Cc2cc3ccc(F)cc3oc2=O)C(=O)NO)cc1 (stereo not given)

half-life [4]: 2.8 h
half-life [5]: 3.19 h
MRT inf [6]: 1.14 h
MRT inf [7]: 2.9 h
bioavailability [8]: 41.6%
IC50 [1]: 0.00028 µM
IC50 [2]: 0.06 µM
IC50 (Mus musculus [3]): Not Active
IC50 (Interstitial collagenase): 0.557 µM
IC50 (Stromelysin-1): 0.0087 µM
IC50 [13]: 0.023 µM
half-life at 40 µM [15]: 1.22 h
microsomal CLint at 40 µM [16]: 9.5 µL/min/mg
Tmax [17]: 2 h
Cmax [18]: 1.14 µg/mL
AUC(0-inf) [19]: 1.88 µg·h/mL
AUC(0-inf) [20]: 4.69 µg·h/mL
clearance [21]: 2.66 L/h/kg
Vd [22]: 3.04 L/kg
SMILES: CCN(CC)CCOc1ccc(CCC(Cc2cc3ccc(C)cc3oc2=O)C(=O)NO)cc1 (stereo not given)
Activity (Rattus norvegicus [9]): 8%
Activity (Rattus norvegicus [10]): 20%
Activity (Rattus norvegicus [11]): 14%
Activity (Rattus norvegicus [12]): 35%
inhibition in vivo at 30 mg/kg (Mus musculus [14]): 74%

IC50 [1]: 0.0328 µM
IC50 [2]: > 3 µM
IC50 (Mus musculus [3]): Not Active
SMILES: Cc1ccc2oc(=O)c(CC(CCCCc3ccccc3)C(=O)NO)cc2c1 (stereo not given)

IC50 [1]: 0.0003 µM
IC50 [2]: 0.92 µM
IC50 (Mus musculus [3]): Not Active
SMILES: Cc1ccc2oc(=O)c(CC(CCc3ccc(O)cc3)C(=O)NO)cc2c1 (stereo not given)

IC50 [1]: 0.0109 µM
IC50 [2]: 1.5 µM
IC50 (Mus musculus [3]): Not Active
SMILES: Cc1ccc2oc(=O)c(CC(Cc3ccc(OCCN4CCCCC4)cc3)C(=O)NO)cc2c1 (stereo not given)

IC50 [1]: 0.00107 µM
IC50 [2]: 0.26 µM
IC50 (Mus musculus [3]): Not Active
SMILES: Cc1ccc2oc(=O)c(CC(Cc3cccc(OCCN4CCCCC4)c3)C(=O)NO)cc2c1 (stereo not given)

IC50 [1]: 0.00104 µM
IC50 [2]: 0.2 µM
IC50 (Mus musculus [3]): Not Active
SMILES: Cc1ccc2oc(=O)c(CC(CCc3ccc(OCCN4CCCCC4)cc3)C(=O)NO)cc2c1 (stereo not given)

IC50 [1]: 0.0009 µM
IC50 [2]: 0.24 µM
IC50 (Mus musculus [3]): Not Active
SMILES: Cc1ccc2oc(=O)c(CC(CCc3cccc(OCCN4CCCCC4)c3)C(=O)NO)cc2c1 (stereo not given)

IC50 [1]: 0.00107 µM
IC50 [2]: 0.32 µM
IC50 (Mus musculus [3]): Not Active
SMILES: Cc1ccc2oc(=O)c(CC(CCCc3ccc(OCCN4CCCCC4)cc3)C(=O)NO)cc2c1 (stereo not given)

IC50 [1]: 0.00027 µM
IC50 [2]: 0.23 µM
IC50 (Mus musculus [3]): Not Active
SMILES: Cc1ccc2oc(=O)c(CC(CCCc3cccc(OCCN4CCCCC4)c3)C(=O)NO)cc2c1 (stereo not given)

IC50 [1]: 0.0005 µM
IC50 [2]: 0.52 µM
IC50 (Mus musculus [3]): Not Active
SMILES: Cc1ccc2oc(=O)c(CC(Cc3ccccc3)C(=O)NO)cc2c1 (stereo not given)
